Data published in ChEMBL document CHEMBL3745639, “Structure-activity relationships for lipoprotein lipase agonists that lower plasma triglycerides in vivo” (Eur J Med Chem, 2015).
In brackets after ≈: the same amount, converted by molar mass. Activity calls are given as the source filed them. Unless noted, no cut-off for these calls is given here.

What was measured:
[1] = Kinetic aqueous solubility of the compound in PBS at pH 7.4 after 2 hrs by LC-MS/MS analysis; format: physicochemical; details: read-out: Kinetic_solubility
Outline: (§1)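 Kinetic solubility from a 10 mM DMSO stock diluted 1:100 (1% DMSO, maximum detectable 0.1 mM) into PBS pH 7.4 or HCl-adjusted PBS at about pH 1.2. Incubated at 37 °C for 2 h in sealed glass vials, centrifuged at 10000 x g, 37 °C, 20 min, then LC-MS/MS.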

[2] = target: T1, Lipoprotein lipase (Bos taurus) (UniProt P11151); experiment: Induction of bovine LPL stabilization using intralipid as substrate at 3.12 uM preincubated for 10 mins with human recombinant ANGPTL4 followed by substrate addition measured after 45 mins relative to control
T1 sequence (whole entry): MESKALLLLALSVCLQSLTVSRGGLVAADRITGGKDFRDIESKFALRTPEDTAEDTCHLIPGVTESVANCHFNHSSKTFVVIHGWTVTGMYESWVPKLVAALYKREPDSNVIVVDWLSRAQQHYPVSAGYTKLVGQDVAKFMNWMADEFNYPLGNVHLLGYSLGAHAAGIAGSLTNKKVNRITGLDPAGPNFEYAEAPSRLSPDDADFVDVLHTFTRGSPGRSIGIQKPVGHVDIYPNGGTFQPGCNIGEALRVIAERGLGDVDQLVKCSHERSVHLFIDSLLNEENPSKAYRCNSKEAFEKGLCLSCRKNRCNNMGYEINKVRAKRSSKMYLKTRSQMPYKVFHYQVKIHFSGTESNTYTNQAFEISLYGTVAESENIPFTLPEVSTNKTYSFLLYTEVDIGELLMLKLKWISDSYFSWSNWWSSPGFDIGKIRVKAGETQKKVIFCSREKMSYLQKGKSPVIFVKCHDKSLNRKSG
Outline: (§2)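 Compound in DMSO in buffer (50 mM potassium phosphate pH 7.4, 0.15 M NaCl, 0.01% Triton X-100), with human ANGPTL4 N-terminal fragment (aa 26-184, 75 nM final) and bovine LPL (15 nM final). Preincubated 10 min at 25 °C with shaking. Stopped after 45 min with 2.5% Triton X-100, and NEFA measured enzymatically. Activity normalised between DMSO+LPL+ANGPTL4 (0%) and DMSO+LPL (100%).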

[3] = target: T1, Lipoprotein lipase (Bos taurus); experiment: Induction of bovine LPL stabilization using intralipid as substrate at 6.25 uM preincubated for 10 mins with human recombinant ANGPTL4 followed by substrate addition measured after 45 mins relative to control; outline: as §2
[4] = target: T1, Lipoprotein lipase (Bos taurus); experiment: Induction of bovine LPL stabilization using intralipid as substrate at 12.5 uM preincubated for 10 mins with human recombinant ANGPTL4 followed by substrate addition measured after 45 mins relative to control; outline: as §2
[5] = target: T1, Lipoprotein lipase (Bos taurus); experiment: Induction of bovine LPL stabilization using intralipid as substrate at 25 uM preincubated for 10 mins with human recombinant ANGPTL4 followed by substrate addition measured after 45 mins relative to control; outline: as §2
[6] = Apparent permeability across apical to basolateral side in human Caco2 cells at 10 uM after 15 to 60 mins; format: ADME, cell-based; details: Caco-2
Outline: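 Caco-2 monolayers washed with pre-warmed HBSS, then donor solution applied. Transport run with apical pH 6.5 and basolateral pH 7.4. Monolayer integrity checked by TEER and by mannitol permeability. Papp derived from transport rates.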

[7] = Apparent permeability across basolateral to apical side in human Caco2 cells at 10 uM after 15 to 60 mins; format: ADME, cell-based; details: Caco-2
[8] = Efflux ratio of apparent permeability from basolateral to apical over apical to basolateral side in human Caco2 cells at 10 uM after 15 to 60 mins; format: ADME, cell-based; details: Caco-2
[9] = Fraction unbound in human plasma at 10 uM after 4 hrs by rapid equilibrium dialysis method; format: ADME, cell-free
Outline: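 Rapid equilibrium dialysis of pooled human plasma from two male and two female non-smoking donors. Compound typically 10 μM final, dialysed against isotonic phosphate buffer pH 7.4 at 37 °C for 4 h with rapid rotation. Proteins precipitated with methanol containing warfarin internal standard, then both compartments analysed by LC-MS/MS.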

[10] = Stability of the compound in human plasma after 4 hrs at 37 degC by mass spectrometric analysis; format: ADME, cell-free; details: read-out: Stability
Outline: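 Plasma test solution (pooled human plasma, typically 10 μM compound) held at 37 °C for 4 h, matching the dialysis time. A reference sample was frozen immediately. Proteins precipitated with methanol containing warfarin, then LC-MS/MS. Stability expressed on a relative basis.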

[11] = Half life in human liver microsomes at 1 uM; format: ADME
Outline: (§3)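 Pooled liver microsomes (0.5 mg/ml) with compound at 1 μM in 0.1 M phosphate buffer pH 7.4. Reaction started with NADPH 1 mM. Sampled at 0, 5, 15 and 40 min in duplicate, quenched with acetonitrile containing warfarin, then LC-MS/MS.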

[12] = Intrinsic clearance in human liver microsomes at 1 uM after 5 to 40 mins by LC-MS/MS analysis in presence of NADPH; format: ADME; details: read-out: CLH; outline: as §3
[13] = Intrinsic clearance in human hepatocytes assessed per 10^6 cells at 1 uM after 10 to 60 mins by LC-MS/MS analysis in presence of NADPH; format: ADME, cell-based, Hepatocyte; details: read-out: CLH
Outline: (§4)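 Freshly isolated human hepatocytes (0.5 x 10⁶ cells/ml) in Williams medium E with compound at 1 μM. Reaction started by adding cells. Sampled at 0, 10, 30 and 60 min in duplicate, quenched with acetonitrile containing warfarin, then LC-MS/MS.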

[14] = Half life in human hepatocytes at 1 uM; format: ADME, cell-based, Hepatocyte; outline: as §4
Mus musculus = experiment: Hypolipidemic activity in C57B16/J mouse assessed as reduction in plasma triglyceride level at 10 mg/kg, ip qd administered for 4 days followed by olive oil injection through oral gavage one hour post last dose measured at 180 mins; format: functional, organism-based
Outline: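 Female C57B16/J mice, 8-9 weeks, about 18 g, n = 8/group. Given 10 mg/kg i.p. once daily for 4 days, 0.5 ml in PBS pH 7.4 with 3% DMSO and 0.2% Triton X-100. Fasted 8 h before the last dose, then 0.2 ml oral olive oil gavage 1 h after it. Tail-vein EDTA plasma taken at baseline and every 60 min to 180 min. TG measured enzymatically, reported as mean ± SD.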

[15] = Kinetic aqueous solubility of the compound in PBS at pH 1.2 after 2 hrs by LC-Ms analysis; format: physicochemical; details: read-out: Kinetic_solubility; outline: as §1
Plasma = experiment: Drug level in human plasma treated with 1,3-Dioxo-2-(4-(piperidin-1-yl)-3-(p-tolylcarbamoyl)phenyl)isoindoline-5-carboxylic acid at 10 uM after 24 hrs by LC-MS/MS analysis; format: ADME, cell-free
[16] = Half life in human plasma after 24 hrs; format: ADME, cell-free
Lipoprotein lipase = target: T2, Lipoprotein lipase (Bos taurus, UniProt P11151); experiment: Induction of bovine LPL stabilization using intralipid as substrate preincubated for 10 mins with human recombinant ANGPTL4 followed by substrate addition measured after 45 mins relative to control; outline: as §2
T2 sequence (P11151 whole entry): T1 sequence (whole entry)

Activity [2]	Activity [3]	Activity [4]	Activity [5]	Compound	also measured
inactive	49.8%	76%	67.9%	Cc1ccc(NC(=O)c2cc(-c3cc4cc(C(=O)O)ccc4o3)ccc2N2CCCCC2)cc1	solubility kinetic at 2 h [1]: < 2 µM; Papp A→B at 10 µM [6]: 1.2 ×10⁻⁶ cm/s; Papp B→A at 10 µM [7]: 1.8 ×10⁻⁶ cm/s; efflux ratio at 10 µM [8]: 1.5; Fu [9]: < 0.01%; remaining at 4 h [10]: 93%; half-life at 1 µM [11]: > 1.33 h; microsomal CLint at 1 µM [12]: < 17 µL/min/mg; hepatocyte CLint at 1 µM [13]: 35 µL/min/1e6 cells; half-life at 1 µM [14]: 0.667 h; Activity (Mus musculus): Active; solubility kinetic at 2 h [15]: 7 µM (≈ 3.18 µg/mL)
inactive	inactive	inactive	30.6%	Cc1ccc(NC(=O)c2cc(NC(=O)c3ccc(C(=O)O)cc3C(=O)O)ccc2N2CCCCC2)cc1	Drug metabolism (Plasma): metabolite_detected
inactive	inactive	90%	93.8%	Cc1ccc(NC(=O)c2cc(N3C(=O)c4ccc(C(=O)O)cc4C3=O)ccc2N2CCCCC2)cc1	solubility kinetic at 2 h [1]: 80 µM (≈ 38.7 µg/mL); half-life [16]: 1.5 h; Papp A→B at 10 µM [6]: 12 ×10⁻⁶ cm/s; Papp B→A at 10 µM [7]: 31 ×10⁻⁶ cm/s; efflux ratio at 10 µM [8]: 2.7; remaining at 4 h [10]: 2%; EC50 (Lipoprotein lipase): 6.6 µM; Activity (Mus musculus): inactive
inactive	inactive	inactive	38.8%	Cc1ccc(NC(=O)c2cc(NC(=O)c3cc(C(=O)O)ccc3C(=O)O)ccc2N2CCCCC2)cc1	Drug metabolism (Plasma): metabolite_detected
35%	101%	85.5%	24.5%	Cc1ccc(NC(=O)c2cc(-c3cc4cc(C(=O)O)ccc4[nH]3)ccc2N2CCCCC2)cc1	Activity (Mus musculus): Active
inactive	11.2%	90.6%	89.7%	Cc1ccc(NC(=O)c2cc(-n3cc4cc(C(=O)O)ccc4n3)ccc2N2CCCCC2)cc1	EC50 (Lipoprotein lipase): 5 µM; Activity (Mus musculus): Active
inactive	inactive	55.1%	36.3%	Cc1ccc(NC(=O)c2cc(N3CCCCC3)ccc2N2C(=O)c3ccc(C(=O)O)cc3C2=O)cc1	
inactive	inactive	inactive	57%	O=C(O)c1ccc2c(c1)C(=O)N(c1ccc(N3CCCCC3)c(C(=O)Nc3ccccc3)c1)C2=O	
inactive	19.4%	42.2%	65.8%	Cc1ccc(NC(=O)c2cc(N3C(=O)c4ccc(C(=O)O)cc4C3=O)ccc2N2CCCCC2)cc1C(F)(F)F	
inactive	inactive	inactive	inactive	Cc1ccc(NC(=O)c2cc(N3C(=O)c4cccc(C(=O)O)c4C3=O)ccc2N2CCCCC2)cc1	
inactive	4.2%	73.1%	89.4%	Cc1ccc(NC(=O)c2cc(Nc3ccccc3)cc(N3C(=O)c4ccc(C(=O)O)cc4C3=O)c2)cc1	
inactive	inactive	inactive	inactive	Cc1ccc(NC(=O)c2cc(N3C(=O)c4ccccc4C3=O)ccc2N2CCCCC2)cc1	
inactive	inactive	inactive	49%	Cc1ccc(NC(=O)c2cc(-c3nc4ccc(C(=O)O)cc4[nH]3)ccc2N2CCCCC2)cc1	Activity (Mus musculus): Active
inactive	inactive	inactive	inactive	O=C(O)c1ccc2c(c1)C(=O)N(c1ccc(NCc3cccnc3)c(C(=O)NCc3cccnc3)c1)C2=O	
inactive	66.8%	73%	69.8%	Cc1ccc(NC(=O)c2cc(N3C(=O)c4ccc(C(=O)O)cc4C3=O)ccc2N2CCCCC2)cc1Cl	
inactive	inactive	inactive	11.4%	Cc1ccc(NC(=O)c2cc(N3C(=O)c4ccc(N)cc4C3=O)ccc2N2CCCCC2)cc1	
inactive	inactive	inactive	inactive	Cc1ccc(NC(=O)c2cc(N3C(=O)c4ccc(C(=O)O)cc4C3=O)ccc2N2CCOCC2)cc1	
inactive	inactive	inactive	3.5%	Cc1ccc(NC(=O)c2cc(N3C(=O)c4ccc(C(N)=O)cc4C3=O)ccc2N2CCCCC2)cc1	
inactive	inactive	inactive	inactive	Cc1ccc(NC(=O)c2cc(N)ccc2N2CCCCC2)cc1	Drug metabolism (Plasma): metabolite_detected
